Bioassay records as filed in PubChem.
ADAM10 inh: human ADAM10 inhibitors, primary screen, biochemical, QFRET, HTS | inhibition, % at 7 µM | Disintegrin and metalloproteinase domain-containing protein 10 (Homo sapiens), O14672 | AID 720582, 2013 | hit rate 0.62% among 370,000 | recombinant ADAM10, EDANS/DABCYL FRET peptide cleavage, 3 h;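 active = inhibition above a per-campaign cutoff equal to the mean of compounds falling between control-based bounds plus 3 SD, cut at about 20% in these data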;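 note: 0% = DMSO wells while the 100% control is not disclosed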
Target sequence (O14672 214-748 limits assumed): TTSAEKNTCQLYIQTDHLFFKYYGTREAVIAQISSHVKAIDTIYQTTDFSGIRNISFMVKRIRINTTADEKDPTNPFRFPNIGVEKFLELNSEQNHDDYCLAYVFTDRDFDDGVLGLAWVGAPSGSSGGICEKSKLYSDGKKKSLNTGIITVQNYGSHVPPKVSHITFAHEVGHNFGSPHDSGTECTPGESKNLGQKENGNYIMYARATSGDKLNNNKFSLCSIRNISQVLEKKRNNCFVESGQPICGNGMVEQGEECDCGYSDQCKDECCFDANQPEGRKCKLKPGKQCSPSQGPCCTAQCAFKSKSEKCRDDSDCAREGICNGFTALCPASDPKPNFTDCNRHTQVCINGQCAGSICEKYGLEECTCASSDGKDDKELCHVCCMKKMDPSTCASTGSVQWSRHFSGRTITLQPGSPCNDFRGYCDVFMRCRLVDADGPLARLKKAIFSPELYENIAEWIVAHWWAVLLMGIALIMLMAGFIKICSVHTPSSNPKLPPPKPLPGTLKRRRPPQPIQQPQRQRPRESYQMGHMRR
SKN-1 inh: suppressors of acrylamide-induced Pgst-4::GFP reporter in worms, primary screen, SKN-1 inhibitor project, whole organism, uHTS, GFP/RFP fluorescence ratio, strain VP596. C. elegans VP596 Pgst-4::GFP/RFP ratio, 24 h. inhibition, % at 21.8 µM. hit rate 0.49% among 360,000. AID 624304, 2012;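 active = interference check ratio from 0.5 to 1.5 plus GFP to RFP signal ratio inhibition reaching or exceeding a fixed threshold, cut at about 30% in these data, passing the limit was not always enough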
MPTP block: mitochondrial permeability transition pore inhibitors, primary screen, biochemical, isolated mouse mitochondria, absorbance. Ca2+ swelling absorbance, 30 min. inhibition, % at 10 µM. hit rate 1.4% among 360,000;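 active = inhibition of 50% or more, scaled per plate between neutral and stimulator controls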;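 note: 0% = DMSO wells given calcium and 100% = 1 mM EGTA wells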
MT1-MMP act inh: blockers of MT1-MMP proenzyme processing, primary screen, HT1080 RFP-PRO-GFP cells, GFP/RFP fluorescence | Matrix metalloproteinase-14 (Homo sapiens), P50281 | GFP/RFP ratio fluorescence, overnight; percent of plate control window, DMSO zero | GFP/RFP ratio change, % at 20 µM | hit rate 0.061% among 360,000 | AID 651647, 2012;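 active = GFP/RFP ratio change of at least 30% with cell ATP level not reduced by more than half and red fluorescence within 50% of control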
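Material – HT1080 RFP-PRO-GFP cells · Control set – DMSO wells and RFP-L50D-GFP cells · Incubation – overnight cell settling, then overnight compound exposure, 37 °C, 5% CO2 · Compound dosing – single-point 20 µM compound, 1% DMSO · Read-out – GFP/RFP fluorescence ratio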
ADAM17 inh: ADAM17 inhibitors, primary screen, biochemical, QFRET | Disintegrin and metalloproteinase domain-containing protein 17 (Homo sapiens), P78536 | recombinant ADAM17, EDANS/DABCYL FRET peptide cleavage | inhibition, % at 6.95 µM | hit rate 0.83% among 370,000 | AID 720648, 2013;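 active = inhibition above the mean of compounds lying between control limits plus 3 SD, set per campaign, cut at about 8.5% in these data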;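 note: 0% = DMSO-only wells as the low control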
GRIN3A LBD mod: binders of NR3A ligand-binding domain, primary screen, biophysical, differential scanning fluorimetry, uHTS; Tm shift relative to glycine control, % at 25 µM; Glutamate receptor ionotropic, NMDA 3A (GRIN3A) ligand-binding domain; NR3A LBD differential scanning fluorimetry, Tm shift; 0% = protein alone, 100% = glycine-bound protein; AID 1259313, 2017; hit rate 2.5% among 340,000;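 active = melting temperature shift of at least 10% of the positive control shift, at one fixed dose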
MPTP counter: fluorescence retest of MPTP screen hits in isolated mitochondria, single concentration; hit rate 78% among 5,000; membrane potential, Rhodamine 123 fluorescence; inhibition, % at 10 µM; shares compounds with MPTP block; AID 624504, 2012; in the data active = inhibition above about 22%;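 note: 0% = DMSO vehicle and 100% = positive control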
ADAM10 confirm: human ADAM10 inhibitors, confirmation, biochemical, QFRET, triplicate | inhibition, % at 6.95 µM | hit rate 1% among 2,100 | ADAM10 QFRET peptide cleavage, EDANS fluorescence | shares compounds with ADAM10 inh;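 active = inhibition above about 20% chosen separately for each screening run, limit read from the data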;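 note: 0% = DMSO wells and 100% = marimastat wells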
ADAM17 counter: ADAM17 inhibitors, counter-screen for ADAM10 exosite inhibitor project, biochemical, QFRET, high throughput. shares compounds with ADAM10 inh. ADAM17 QFRET peptide cleavage, EDANS fluorescence. inhibition, % at 6.95 µM. hit rate 0.5% among 2,100;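 active = mean triplicate inhibition above the solvent-only control wells' mean plus 3 SD, cut at about 12% in these data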;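 note: 0% = DMSO wells and 100% = marimastat wells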
ADAM10 ctr: ADAM10 inhibitors, counter-screen for ADAM17 exosite inhibitor project, biochemical, FRET, human ADAM10; shares compounds with ADAM17 inh; recombinant ADAM10, EDANS/DABCYL FRET peptide cleavage, 3 h; inhibition, % at 6.95 µM; hit rate 47% among 2,900; AID 743256, 2014;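 active = mean inhibition over the triplicate runs exceeds the activity threshold set in the earlier primary screen, cut at about 20% in these data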;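 note: 0% = DMSO wells and 100% = marimastat wells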
ADAM17 confirm: ADAM17 inhibitors, hit retest, confirmation, biochemical, QFRET peptide cleavage; shares compounds with ADAM17 inh; recombinant ADAM17, EDANS/DABCYL QFRET peptide cleavage; inhibition, % at 6.95 µM; hit rate 65% among 2,900; AID 743257, 2014;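 active = mean inhibition across replicates above the hit cutoff set in the primary screen, cut at about 8.5% in these data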;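 note: 0% = DMSO wells and 100% = marimastat wells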
* hit, by the source's call; x = not tested or not shown. An excerpt weighted towards active compounds, which were near 4.7% of everything screened.

SMILES	ADAM10 inh	SKN-1 inh	MPTP block	MT1-MMP act inh	ADAM17 inh	GRIN3A LBD mod	MPTP counter	ADAM10 confirm	ADAM17 counter	ADAM10 ctr	ADAM17 confirm
CCN(CC)S(=O)(=O)c1ccc(S(=O)(=O)Nc2ccc3c(c2)oc2ccccc23)cc1	32*	-16	60*	7	14*	24*	84*	9	3	47*	25*
O=C(Nc1ccc(C(O)(C(F)(F)F)C(F)(F)F)cc1)c1ccc(Cl)c([N+](=O)[O-])c1	34*	-3	83*	6	16*	13*	67*	4	2	49*	22*
CN1Cc2nnn(Cc3ccccc3)c2-c2cc(F)ccc2S1(=O)=O	0	x	x	x	-4	x	x	x	x	x	x
CCOc1ccccc1NC(=O)C(OC(=O)c1ccc(O)cc1)c1ccccc1 (configuration not stated)	19	2	89*	-5	9.6*	26*	86*	x	x	33*	20*
NC(=O)c1ncc(C(F)(F)F)cc1Oc1cccc(F)c1	0	5	1	3	-2	4	x	x	x	x	x
Cc1ccc(NC(=O)CSc2nn(-c3ccccc3)c(=S)s2)cc1S(=O)(=O)N(C)C	22*	-14	98*	-6	9.0*	4	76*	5	2	33*	19*
CC(C)(C)C(=O)O/N=C1/C(=O)N(c2ccccc2)c2ccccc21	3	-16	2	-2	-4	-2	x	x	x	x	x
Oc1ccc(/C(Cc2ccc3ccccc3n2)=N\Nc2ccccc2)c(O)c1	8	-1	2	-6	3	-3	x	x	x	x	x
CN1C(=O)N(CC(=O)N2CCN(S(=O)(=O)Cc3ccccc3)CC2)C(=O)C12CCCCC2	-11	-3	-1	2	-1	0	x	x	x	x	x
C[C@H](CO)N1C[C@H](C)[C@@H](CN(C)S(=O)(=O)c2cn(C)cn2)Oc2ccc(NC(=O)Nc3ccc4c(c3)OCO4)cc2C1=O	-4	2	-1	0	-6	-3	x	x	x	x	x
CCOC(=O)C(=CN=C(N)Nc1nc2ccccc2o1)C(=O)OCC	-5	5	0	2	-6	-2	x	x	x	x	x
COC(=O)c1sc(C(C)(C)C)cc1CSc1ccccc1	-9	-6	3	-4	2	1	x	x	x	x	x
S=C(NCc1ccc(Cl)cc1)Nc1ccncc1	7	-3	98*	-4	8.9*	-1	103*	x	x	8	13*
CCCCn1c(N)c(N(CCOC)C(=O)CCNC(=O)NC23CC4CC(CC(C4)C2)C3)c(=O)[nH]c1=O	-27	1	0	0	-6	2	x	x	x	x	x
COc1ccc(OC)c(-c2csc(NC(=O)CSc3ccc([N+](=O)[O-])cc3)n2)c1	23*	4	56*	-1	11*	12*	63*	6	2	29*	13*
CC(C)C1Nc2c(O)cc(Cl)c([N+](=O)[O-])c2C2C=CCC21 (configuration not stated)	19	7	92*	13	15*	1	78*	x	x	21*	14*
COc1ccc(N2CC(C)Cn3c2nc2c3c(=O)n(CCN3CCOCC3)c(=O)n2C)cc1 (configuration not stated)	-10	11	-2	5	-3	0	x	x	x	x	x
COc1ccc(-c2cccc(C3CC=CC4C3C(=O)N(Cc3ccccc3)C4c3ccc4ccccc4c3)c2)cc1 (configuration not stated)	5	-12	0	-3	8	1	x	x	x	x	x
Cc1onc(-c2ccccc2)c1C(=O)OCC(=O)Nc1ccc(OC(F)(F)F)cc1	25*	-3	86*	-1	9.4*	12*	91*	4	1	33*	17*
CCN(CC)S(=O)(=O)c1cccc(NC(=O)Nc2cccc(C(F)(F)F)c2)c1	30*	2	87*	-19	11*	31*	69*	6	2	55*	29*
O=[N+]([O-])c1ccc(C2=NN(CCO)C(=Nc3ccc(OC(F)(F)F)cc3)SC2)cc1	12	2	54*	-1	12*	-9	53*	x	x	32*	18*
O=C(NCC(=O)N1CCN(Cc2ccccc2)CC1)c1ccc(Br)cc1	-11	-5	-1	4	0	2	x	x	x	x	x
Cc1ccccc1OCCCSc1nc2ccccc2[nH]1	19	6	68*	-2	8.8*	-3	99*	x	x	15	10*
CC(C)c1ccc(S(=O)(=O)Nc2ccc(SC(F)F)cc2)cc1	41*	3	72*	2	19*	13*	83*	9	3	26*	15*
CC(=O)c1ccc(N2CCC(c3cc(-c4ccc(Cl)cc4Cl)n[nH]3)CC2)c([N+](=O)[O-])c1	20*	-6	74*	-12	13*	9	68*	13	4	44*	21*
CN(C(=O)COC(=O)/C=C/c1ccc2c(c1)OCO2)c1c(N)n(Cc2ccccc2)c(=O)[nH]c1=O	-55	9	0	1	-16	-3	x	x	x	x	x
O=C(Oc1ccccc1)c1ccccc1	-14	-8	0	-1	-5	-1	x	x	x	x	x
